High-throughput results from PubChem.
FGF22 binding – shifts melting point of recombinant human FGF22; recombinant FGF22 thermal shift, SYPRO orange fluorescence; percent of sucrose octasulfate shift, DMSO zero; AID 651658; activity (Tm shift, normalised), % at 9.99 µM; Q9HCT0; 340,000 compounds, 1.5% hits;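 active = mean Tm shift, scaled 0 neutral to 100 positive control, at about 1.3% or above, every replicate too, limit read from the data; inconclusive = no clear call, values can overlap the other calls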
Target sequence (Q9HCT0 whole entry, looked up): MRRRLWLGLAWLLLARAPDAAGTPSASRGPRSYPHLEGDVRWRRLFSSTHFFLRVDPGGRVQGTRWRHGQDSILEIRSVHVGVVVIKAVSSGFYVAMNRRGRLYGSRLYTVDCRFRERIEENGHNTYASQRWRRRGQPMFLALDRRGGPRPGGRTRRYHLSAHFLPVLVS
PglD inh – PglD (C. jejuni) enzyme inhibition; 360,000 compounds, 0.098% hits; inhibition, % at 12.5 µM; purified PglD enzyme, DTNB colorimetric CoA detection; in the data active = inhibition above about 16%, passing the limit was not always enough; inconclusive = no clear call, values can overlap the other calls
XiGFP reactiv – reactivates the inactive X chromosome in mouse fibroblasts; XiGFP mouse fibroblasts, % GFP-positive cells imaging, 3 d; cells co-treated with 5-aza-dC sensitizer; scaled so ellipticine positive control = 100%; activation, % at 7.58 µM; 360,000 compounds, 0.055% hits; AID 743238;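 active = mean normalized replicate activation at least 10% and every replicate at or above 10%; inconclusive = only one of the two criteria met; inactive = mean below 10% and not all replicates reach 10%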;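 note: 0% = median of on-plate neutral control wells and 100% = ellipticine 6 µM median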
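System: 68-5-11 XiGFP fibroblast line | Buffer or medium: DMEM containing 5-aza-dC | Compound: Single point | Times: Compounds 3 days, fix/stain 15 min at room temperature | Benchmarks: Positive control ellipticine, 6 µM final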
DENV2 CPE rescue – protects cells from dengue virus 2 cytopathic effect; DENV2-infected cells, cytopathic effect rescue, plate reader; CPE inhibition, % at 9.99 µM; 350,000 compounds, 1.7% hits; AID 651640; in the data active = CPE inhibition above about 20%, passing the limit was not always enough; inconclusive = no clear call, values can overlap the other calls; tested in BHK-21 cells;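 note: 0% = median of neutral control wells and 100% = median of positive control wells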
Statin myotox sup – suppression of simvastatin myotoxicity; C2C12 myotubes + simvastatin, ATP luminescence, 48 h; scaled: DMSO 0, geranylgeraniol control 100; rescue of ATP level, % at 7.49 µM; 330,000 compounds, 0.78% hits;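 active = mean ATP rescue above about 67%, or every replicate alone reaching that limit, limit read from the data, passing the limit was not always enough; inconclusive = no clear call, values can overlap the other calls; inactive = mean under the limit and some replicate under it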;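 note: myotubes were challenged with 10 µM simvastatin during compound exposure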
E-sel inducer – E-selectin induction on HUVECs; P16581; activation, % at 7.58 µM; HUVEC E-selectin immunofluorescence imaging; normalized: neutral wells 0, TNF-alpha wells 100; 260,000 compounds, 0.37% hits; AID 686992;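 active = mean E-selectin-positive cell signal at least 10% of the positive control, reached in at least 60% of replicates, without over 20% cell loss; inconclusive = no rule given, readout overlaps actives, possibly toxicity-flagged; inactive = the rest, including those meeting only one limit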
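material = human umbilical vein endothelial cells (HUVEC), E-selectin induction | quantity = 3,000 cells/well | medium = EGM-2 growth medium on 0.1% gelatin-coated wells | technique = immunofluorescence imaging | read-out basis = % PE-positive cells | control set = TNF-alpha positive control, DMSO neutral control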
Active calls of the source: *; ? = inconclusive; . = not tested or not shown; ! = repeats disagree. In the library only some 3.3% were active in any assay of this set; here they are far more common.

SMILES	FGF22 binding	PglD inh	XiGFP reactiv	DENV2 CPE rescue	Statin myotox sup	E-sel inducer
COc1cc(C=c2c3ccccc3n3c2cc(-c2ccccc2)[n+]3C)cc(OC)c1OC	0	.	0	7	.	139*
COCC(=O)Nc1ccc2c(c1)OC[C@@H](C)NC[C@H](C)[C@H](OC)CN(C)C2=O	0	-2	1	30*	12	0
Cc1cc(=O)[nH]c2c3ccccc3nn12	44*	.	0	5	.	.
CN1C(=O)c2cc(NC(=O)c3cnccn3)ccc2OC[C@@H]2O[C@@H](CC(=O)NCC3CCCCC3)CC[C@H]21	0	3	0	30*	4	0
O=C(c1ccc(F)cc1)N1CC(=O)N2[C@H](CO)[C@@H](c3ccc(C#CC4CC4)cc3)[C@@H]2C1	.	.	0	9	.	0
O=C(O)[C@H]1[C@H](CO)[C@H]2Cn3c(ccc(C4=CCCCC4)c3=O)[C@H]2N1C(=O)Cc1cccnc1	.	.	0	?	.	0
O=C(CN1CCOCC1)NCC[C@H]1CC[C@H](NC(=O)Cc2ccccn2)[C@@H](CO)O1	0	2	0	24*	-12	0
Cc1c(NC(=O)C(Sc2ccccc2)c2ccccc2)cccc1[N+](=O)[O-] (stereo not given)	.	0	.	.	112*	.
O=C(NC1(Cc2ccccc2)CCN(CCc2cccs2)C1=O)c1ccccc1 (stereo not given)	0	-1	0	72*	15	0
COc1ccc(C(=O)O)cc1S(N)(=O)=O	1	-1	0	18	0	0
CCOC(=O)CSc1[nH]c2cc(OC)ccc2c1[N+](=O)[O-]	0	.	0	24*	.	-1
C[C@@H]1CN([C@@H](C)CO)C(=O)Cc2cc(NS(=O)(=O)c3ccccc3)ccc2O[C@@H]1CN(C)Cc1ccc(Cl)c(Cl)c1	0	1	0	-10	-3	1
O=C(Nc1cc(Cl)cc(Cl)c1)N[C@H]1CC[C@H](CCNS(=O)(=O)c2cccc(F)c2)O[C@H]1CO	0	-1	-1	3	10	0
O=C(CSc1nc2c(oc3ccccc32)c(=O)n1CC1CCCO1)NCc1ccccc1 (stereo not given)	0	2	0	72*	2	0
CCC(=O)N(C)C[C@H]1Oc2cc(-c3cncnc3)ccc2S(=O)(=O)N([C@@H](C)CO)C[C@H]1C	.	0	0	5	13	0
CCC(=O)Nc1ccc2c(c1)OC[C@@H](C)NC[C@H](C)[C@@H](OC)CN(C)C2=O	0	3	0	28*	9	0
CCCN1[C@@H]2c3ccc(-c4cccc(F)c4)c(=O)n3C[C@H]1[C@H](CO)[C@H]2C(=O)NCC	.	2	0	5	-12	5
O=c1[nH]c(N2CCN(c3ccccc3)CC2)nc2c1CCC2	.	7	.	.	-10	.
CC(=O)N(C)C[C@@H]1Oc2cc(Br)ccc2S(=O)(=O)N([C@H](C)CO)C[C@H]1C	0	4	0	-10	-15	-1
O=C(COC(=O)c1cccs1)NCc1ccco1	.	-3	.	.	131*	.
CC(=O)NC[C@H]1[C@@H](c2ccc(-c3ccccc3)cc2)[C@@H](CO)N1C(=O)C1CCC1	0	2	0	31*	19	0
C[C@H](CO)N1C[C@H](C)[C@H](CN(C)Cc2ccncc2)Oc2c(NC(=O)Nc3ccc(C(F)(F)F)cc3)cccc2C1=O	0	-1	0	-1	19	-5
C[C@H](CO)N1C[C@H](C)[C@H](CN(C)S(=O)(=O)c2ccc(F)cc2)Oc2ccc(NC(=O)Nc3ccc(C(F)(F)F)cc3)cc2CC1=O	1	.	0	-23	.	1
CO[C@@]1(NC(=O)CSCC#N)C(=O)N2C(C(=O)O)=C(CSc3nnnn3C)CS[C@@H]21	1.5*	-4	0	5	9	1
Cc1ccc(S(=O)(=O)N[C@H]2C=C[C@H](CC(=O)NCCCN(C)C)O[C@H]2CO)cc1	0	-1	0	7	4	0
SMILES	FGF22 binding	PglD inh	XiGFP reactiv	DENV2 CPE rescue	Statin myotox sup	E-sel inducer
COc1ccc2cc(-c3[nH]ncc3CN3CCCN(c4ccccc4)CC3)ccc2c1	44*	.	0	-3	.	.
COCC(=O)Nc1ccc2c(c1)OC[C@@H](C)N(Cc1cncnc1)C[C@H](C)[C@H](OC)CN(C)C2=O	.	.	0	.	.	.
Cc1ccccc1-n1ncc2c1CC(C)(C)CC2NC(=O)CSc1ccncc1 (stereo not given)	0	-1	1	108*	2	-2
COc1ccc(Nc2nc(NCc3ccco3)nc(N/N=C/c3ccc(O)cc3)n2)cc1	1.9*	10	0	-7	.	.
Nc1ncnc2c1ncn2C1OC(CO)C(O)C1O (stereo not given)	43*	-9	0	?	3	5
Cc1ccc(C(=O)NCC(=O)OCC(=O)c2cc(C)n(Cc3ccco3)c2C)cc1	0	-11	0	-5	.	-1
O=C(C[C@H]1CC[C@@H](NC(=O)CN2CCOCC2)[C@@H](CO)O1)NCc1cccc(F)c1	0	10	0	-1	32	0
Cc1ccc(S(=O)(=O)N2CCN(S(C)(=O)=O)C2c2ccccc2)cc1 (stereo not given)	.	0	.	.	-9	.
CCc1ccc(NC(=O)N(CCCN2CCOCC2)Cc2cccs2)cc1	0	-8	0	34*	-47	4
C[C@@H]1CCCCO[C@H](CN(C)Cc2ccc3c(c2)OCO3)[C@@H](C)CN([C@H](C)CO)C(=O)c2cc(NS(C)(=O)=O)ccc2O1	0	0	0	-4	-4	0
C[C@@H]1CN([C@@H](C)CO)C(=O)c2cc(NC(=O)Nc3ccc4c(c3)OCO4)ccc2O[C@H]1CN(C)Cc1ccc(-c2ccccc2)cc1	0	1	0	-11	.	60*
CC(C)NC(=O)Nc1ccc2c(c1)C(=O)N([C@H](C)CO)C[C@H](C)[C@@H](CN(C)C(=O)CCC(F)(F)F)OCCCC[C@@H](C)O2	0	-4	0	-1	.	0
Cc1ccc(Cl)cc1N1CCN(CC(O)COC(C)C)CC1 (stereo not given)	0	.	0	33*	-1	.
O=C(C[C@@H]1CC[C@H]2[C@@H](COC[C@H](O)CN2S(=O)(=O)c2ccccc2)O1)NCC1CCCCC1	0	1	0	7	12	0
C[C@@H]1CCCCO[C@H](CN(C)S(C)(=O)=O)[C@@H](C)CN([C@@H](C)CO)C(=O)c2cc(NS(=O)(=O)c3ccccc3)ccc2O1	-1	-1	0	1	-13	0
CCOC(=O)c1[nH]c2ccccc2c1NC(=O)Nc1ccc(OC)cc1	.	2	.	.	119*	.
